ChEMBL document CHEMBL2146437, “Burkholdines from Burkholderia ambifaria: antifungal agents and possible virulence factors” (J Nat Prod, 2012)
Converted amounts (≈) assume the structure as drawn.

Legend:
[1] = test system: Saccharomyces cerevisiae; test: Antifungal activity against Saccharomyces cerevisiae; assay type: functional
[2] = test system: Candida albicans; test: Antifungal activity against Candida albicans; assay type: functional
[3] = Toxicity in sheep erythrocytes assessed as concentration required to achieve 10% hemolysis after 1 hr by serial dilution method; assay type: cell-based, Ovis aries; conditions: erythrocyte
Procedure, shortened: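 Sheep erythrocytes as a 0.25% suspension in phosphate-buffered saline received compound in 2-fold serial dilutions and were held 1 h at 37 °C. Cells were then pelleted at 1000g for 5 min, and supernatant absorbance was read at 540 nm. The value is the concentration giving 10% hemolysis, reported as mean ± standard deviation of two independent measurements.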

[4] = Ratio of HC10 for sheep erythrocytes to MIC for Candida albicans; assay type: functional
[5] = test system: Aspergillus niger; test: Antifungal activity against Aspergillus niger; assay type: functional
[6] = test system: Aspergillus niger; test: Ratio of amphotericin-B MIC to compound MIC for Aspergillus niger; assay type: functional

| Structure (SMILES) | MIC [1] [mg/L] | MIC [2] [mg/L] | MIC [5] [mg/L] | HC10 [3] [µg/mL] | Ratio [4] | Ratio [6] |
| --- | --- | --- | --- | --- | --- | --- |
| C[C@@H]1[C@H](O)[C@@H](C)/C=C/C=C/C=C/C=C/C=C/C=C/C=C/[C@H](O[C@@H]2O[C@H](C)[C@@H](O)[C@H](N)[C@@H]2O)C[C@@H]2O[C@](O)(C[C@@H](O)C[C@@H](O)[C@H](O)CC[C@@H](O)C[C@@H](O)CC(=O)O[C@H]1C)C[C@H](O)[C@H]2C(=O)O [AMPHOTERICIN B] | 2.5 (≈ 2.71 µM) | 2.5 (≈ 2.71 µM) | 2.5 (≈ 2.71 µM) |  |  |  |
| CCCCCCCCCCC[C@H](O[C@@H]1OC[C@@H](O)[C@H](O)[C@H]1O)[C@H](O)[C@H](O)C[C@@H]1CC(=O)N[C@H](CO)C(=O)N[C@H]([C@H](O)c2ccc(O)cc2)C(=O)N[C@H](CC(N)=O)C(=O)NCC(=O)N[C@@H](CC(N)=O)C(=O)N[C@@H](CO)C(=O)N[C@@H](CC(N)=O)C(=O)N1 [BURKHOLDINES 1213] | 2 (≈ 1.65 µM) | 31 (≈ 25.5 µM) | 2 (≈ 1.65 µM) | 37 | 1 |  |
| CCCCCCCCCCC[C@H](O[C@H]1OC[C@@H](O)[C@H](O)[C@H]1O)[C@H](O)[C@H](O)C[C@@H]1CC(=O)N[C@H](CO)C(=O)N[C@H]([C@H](O)c2ccc(O)cc2)C(=O)N[C@H](CCN)C(=O)NCC(=O)N[C@@H](CC(N)=O)C(=O)N[C@@H](CO)C(=O)N[C@@H]([C@H](O)C(N)=O)C(=O)N1 [BURKHOLDINE 1215] | 0.15 (≈ 0.123 µM) | 0.15 (≈ 0.123 µM) | 0.15 (≈ 0.123 µM) | 5 | 33 |  |
| CCCCCCCCCCC[C@H](O[C@@H]1OC[C@@H](O)[C@H](O)[C@H]1O)[C@H](O)[C@H](O)C[C@@H]1CC(=O)N[C@H](CO)C(=O)N[C@H]([C@H](O)c2ccc(O)cc2)C(=O)N[C@H](CCN)C(=O)NCC(=O)N[C@@H](CC(N)=O)C(=O)N[C@@H](CO)C(=O)N[C@@H](CC(N)=O)C(=O)N1 [BURKHOLDINES 1119] | 0.1 (≈ 0.0833 µM) | 0.4 (≈ 0.333 µM) | 0.1 (≈ 0.0833 µM) | 15 | 38 | 25 |

More lines, main results first:

| MIC [1] [mg/L] | MIC [2] [mg/L] | MIC [5] [mg/L] | Structure (SMILES) | HC10 [3] [µg/mL] | Ratio [4] | Ratio [6] |
| --- | --- | --- | --- | --- | --- | --- |
| 1.6 (≈ 1.46 µM) | 12.5 (≈ 11.4 µM) | 1.6 (≈ 1.46 µM) | CCCCCCCCCCC[C@H](O)[C@H](O)[C@H](O)C[C@@H]1CC(=O)N[C@H](CO)C(=O)N[C@H]([C@H](O)c2ccc(O)cc2)C(=O)N[C@H](CC(N)=O)C(=O)NCC(=O)N[C@@H](CC(N)=O)C(=O)N[C@@H](CO)C(=O)N[C@@H]([C@H](O)C(N)=O)C(=O)N1 (relative stereo) | 4.5 | 0.4 |  |
| 0.4 (≈ 0.325 µM) | 12.5 (≈ 10.2 µM) | 12.5 (≈ 10.2 µM) | CCCCCCCCCCC[C@H](O[C@@H]1OC[C@@H](O)[C@H](O)[C@H]1O)[C@H](O)[C@H](O)C[C@@H]1CC(=O)N[C@H](CO)C(=O)N[C@H]([C@H](O)c2ccc(O)cc2)C(=O)N[C@H](CC(N)=O)C(=O)NCC(=O)N[C@@H](CC(N)=O)C(=O)N[C@@H](CO)C(=O)N[C@@H]([C@H](O)C(N)=O)C(=O)N1 | 10 | 1 |  |
